Bioassay records: PubChem, several laboratories
Myeloid diff MLP = compounds promoting myeloid differentiation; hit rate 1% among 360,000; calls only at 10 µM; ER-HoxA9 myeloid progenitors, lysozyme-GFP differentiation, flow cytometry;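 active = normalized GFP-positive differentiation at or above the plate's own cutoff, the solvent-only control mean plus 3 SD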;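 also: cells exposed to compound for four days before flow analysis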
ABCB6 inh 2 = blocks the human ABCB6 transporter | K562-ABCB6 porphyrin accumulation, flow cytometry, 1 h; stronger effect = lower value | fluorescence ratio to DMSO, % at 10 µM | hit rate 0.19% among 360,000 | AID 602162;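 active = fluorescence ratio to DMSO below 75%, the collection mean minus 3 SD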;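 also: signal is porphyrin accumulated inside mitochondria; 100% equals median channel fluorescence of DMSO control wells; lower ratio means ABCB6 inhibition with less porphyrin fluorescence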
Target sequence (Q9NP58 whole entry, looked up): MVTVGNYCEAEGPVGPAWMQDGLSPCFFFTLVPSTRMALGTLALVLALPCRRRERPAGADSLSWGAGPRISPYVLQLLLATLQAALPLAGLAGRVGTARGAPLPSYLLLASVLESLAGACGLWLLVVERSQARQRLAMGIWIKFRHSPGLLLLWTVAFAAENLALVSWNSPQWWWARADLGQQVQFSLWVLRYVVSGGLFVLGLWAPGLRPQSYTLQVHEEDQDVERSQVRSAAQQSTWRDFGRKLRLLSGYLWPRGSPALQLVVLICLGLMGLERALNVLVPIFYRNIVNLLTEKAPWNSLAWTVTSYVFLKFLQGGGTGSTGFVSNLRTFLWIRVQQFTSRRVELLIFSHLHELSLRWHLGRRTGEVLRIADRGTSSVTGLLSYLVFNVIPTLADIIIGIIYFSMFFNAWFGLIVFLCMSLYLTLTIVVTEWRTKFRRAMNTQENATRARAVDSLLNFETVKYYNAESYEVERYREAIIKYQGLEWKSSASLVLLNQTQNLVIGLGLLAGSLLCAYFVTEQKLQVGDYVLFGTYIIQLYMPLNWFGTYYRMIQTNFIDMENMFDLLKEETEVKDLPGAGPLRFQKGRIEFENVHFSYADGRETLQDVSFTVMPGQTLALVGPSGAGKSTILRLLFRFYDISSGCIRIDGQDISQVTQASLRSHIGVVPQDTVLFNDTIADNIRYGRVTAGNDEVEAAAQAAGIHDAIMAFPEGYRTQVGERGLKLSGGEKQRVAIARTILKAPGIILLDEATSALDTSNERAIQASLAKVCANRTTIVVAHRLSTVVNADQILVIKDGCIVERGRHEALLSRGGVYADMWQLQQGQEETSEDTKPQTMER
Arrestin-AP2 inh = inhibitors of human beta-arrestin and AP2 interaction; FITC-arrestin peptide / GST-AP2 beads, flow cytometry; AP2 beta2 appendage carries R879A mutation; inhibition, % at 10 µM; hit rate 0.31% among 340,000; AID 504490;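 active = inhibition above a set limit, near 3 SD of compounds lacking own fluorescence, cut at about 54% in these data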;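 also: plate controls were DMSO wells for no effect and 5 µM unlabelled arrestin peptide for full effect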
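system = GST-tagged AP2 beta2-adaptin appendage (R879A) on 4 µm glutathione beads | reagent = FITC-labelled arrestin peptide probe, 50 nM final | schedule = compound with beads 12 min RT, then probe 1 h RT | signal = HyperCyt-sampled flow cytometry, FL1 channel, ex 488/em 535 nm | read-out = percent response from loss of bead-bound FITC fluorescence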
ATG4B inh = inhibitors of human ATG4B cysteine protease; AID 504462; inhibition, % at 8.33 µM; Q9Y4P1; ATG4B cleavage of LC3-PLA2, NBD-HPC fluorescence, 1 h; hit rate 0.51% among 340,000; in the data active = inhibition above about 40%
Granule exo inh = blocks lytic granule exocytosis; hit rate 0.66% among 360,000; inhibition, % at 10 µM; TALL-104 LAMP-1 surface exposure, flow cytometry; cells stimulated with thapsigargin and PMA;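 active = inhibition above about 55%, limit read from the data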
CendR NRP1 mod = modulators of CendR peptide binding to human neuropilin-1; O14786; FAM-RPARPAR peptide binding to NRP-1, fluorescence polarization; inhibition, % at 25 µM; hit rate 0.85% among 360,000;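 active = inhibition or corrected inhibition above about 18%, plus a signal ratio from 0.5 to 1.5, limit read from the data, passing the limit was not always enough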
Myeloid diff CP1 = compounds promoting myeloid differentiation | shares compounds with Myeloid diff MLP | ER-HoxA9 myeloid progenitors, GFP/Mac1 double-positive flow | calls only | hit rate 2% among 2,300 | AID 651706;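 active = share of green or green-and-red cells above 9 and 9% in run 1 or 4 and 3% in run 2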
GFP autofluor = counter-screen for myeloid differentiation promoters: compound fluorescence; hit rate 7.4% among 2,300; AID 651707; ER-HoxA9 myeloid progenitors, no estrogen, GFP autofluorescence flow cytometry; vehicle wells 0%, positive control 100%; shares compounds with Myeloid diff MLP; fluorescence response, % (test concentration not listed);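 active = over 5% cells positive for green fluorescent reporter, or over 2% positive for both it and APC stain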;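 also: range taken on the double positive population between DMSO and positive control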
* marks the source's active call; other numbers are inactive results; i = inactive; ? = inconclusive; · = no result given; + = active, no number. Compounds with a hit are over-represented: about 3.3% of the library has one in this group of screens.

SMILES | Myeloid diff MLP | ABCB6 inh 2 | Arrestin-AP2 inh | ATG4B inh | Granule exo inh | CendR NRP1 mod | Myeloid diff CP1 | GFP autofluor
O=C(Nc1ccc(Cl)cc1)Nc1ccccc1Sc1ncc([N+](=O)[O-])s1 | ? | 99 | 2 | 1 | 11 | -14 | · | ·
CC1CCCN(CCCNC(=O)c2ccc3c(c2)N(Cc2cccc(Cl)c2)C(=O)c2ccccc2S3=O)C1 (centres undefined) | i | 95 | · | · | 14 | 7 | i | 1
Cn1ccc2c(N3CCCCCCC3)cc3c(c21)C1CCC3O1 (centres undefined) | + | 102 | · | · | -1 | 12 | i | 0
NC(N)=NC(=O)c1nc(Cl)c(N)nc1N | i | 105 | -3 | -4 | -2 | -12 | i | 0
CC1CCN(c2ccc3c(c2)S(=O)(=O)c2cccc(C(=O)NCc4ccc(F)cc4)c2C3=O)CC1 | i | 117 | 34 | -2 | -3 | 151 | · | ·
O=C(CN1CCCCCC1)Nc1ccccc1F | + | 94 | 20 | -9 | 0 | -3 | i | 0
O=C(NCC(=O)N(c1cccnc1)C(C(=O)NC1CCCC1)c1cccs1)c1ccco1 (centres undefined) | i | 102 | 25 | -3 | 16 | 5 | i | 67*
CCN1CCCC1CNC(=O)Cn1cccc1C(=O)c1ccccc1C (centres undefined) | i | 98 | 4 | 0 | -1 | -6 | · | ·
COc1ccc(-c2csc(C(O)c3ccc(F)c(F)c3)n2)cn1 (centres undefined) | + | 96 | · | · | -1 | 21* | i | 1
CCCCC1=CC2=CC(=O)C(C)(OC(=O)CC)C(=O)C2=CN1CCOC (centres undefined) | i | 102 | 2 | 4 | -1 | -3 | · | ·
CCOc1ccccc1NC(=O)C(OC(=O)c1ccccc1)c1ccccc1 (centres undefined) | i | 96 | 2 | -6 | -1 | -13 | · | ·
COC(=O)[C@H](CC(C)C)N(Cc1ccccc1)S(=O)(=O)N(Cc1ccccc1)[C@@H](CC(C)C)C(=O)OC | i | 99 | 29 | 1 | 3 | -13 | · | ·
COc1ccc(-c2nc(N)ncc2Oc2ccccc2Br)c(O)c1 | + | 99 | 18 | -7 | 5 | 2 | i | 0
Cc1ccc2nc(SCC(=O)Nc3cccc(S(=O)(=O)NC4=NCCCCC4)c3)[nH]c2c1 | i | 100 | 16 | -10 | 6 | 2 | i | 96*
COC(=O)C(CC(=O)c1ccc(Br)cc1)n1nc(C)cc1C (centres undefined) | i | 96 | -10 | 0 | 37 | -4 | · | ·
CCCCn1c(SCC(=O)NCc2ccc3c(c2)OCO3)nnc1C(CC)N(C)C (centres undefined) | i | 95 | -6 | -8 | -1 | 10 | · | ·
COc1cccc(C(NC(C)=O)c2nc(-c3ccncc3)cs2)c1 (centres undefined) | i | 93 | · | · | 3 | -12 | · | ·
COc1cc(C(=O)OCC(=O)Nc2ccccc2)cc2c1OCCO2 | i | 82 | · | · | 1 | -6 | · | ·
COc1ccc(CC(NC(C)=O)C(=O)NC2CCN(C(=O)c3cnccn3)CC2)cc1 (centres undefined) | i | 95 | 11 | -5 | 1 | -3 | i | 0
COc1ccccc1NC(=O)NC(=O)c1ccccc1 | i | 95 | -10 | 4 | -16 | 8 | · | ·
Cc1cc(Br)cn2c(Cc3cccc(F)c3)c(C3CCCCC3)nc12 | i | 103 | · | · | 0 | -4 | · | ·
COC(=O)[C@H](CCSC)NC(=O)N1CCN(c2cccc(C(F)(F)F)c2)CC1 | i | 103 | 17 | 5 | -2 | -1 | i | 0
O=C(c1ccco1)N1CCN(c2ccc([N+](=O)[O-])cn2)CC1 | i | 102 | -5 | 5 | -2 | 6 | · | ·
Cc1ccc(C(=O)CCNc2ccc(F)c(Cl)c2)o1 | i | 95 | 3 | -2 | 4 | 2 | · | ·
CC(=O)C[C@H](O)CC(=O)[C@H]1OC(=O)CCCCCCc2ccccc21 | i | 102 | 24 | · | -1 | 0 | · | ·
SMILES | Myeloid diff MLP | ABCB6 inh 2 | Arrestin-AP2 inh | ATG4B inh | Granule exo inh | CendR NRP1 mod | Myeloid diff CP1 | GFP autofluor
CC(C)OC(=O)CSc1nnc(Cc2ccccc2)n1C | + | 99 | 4 | 0 | -1 | -2 | i | 0
Cc1c(CNC(=O)C2CC2)c(-n2cccc2)n(Cc2ccccc2)c1C | i | 101 | -7 | -2 | 3 | -11 | · | ·
CC1CC(C)CN(C(=O)COC(=O)c2ccc(S(=O)(=O)N(C)c3ccccc3)cc2)C1 (centres undefined) | i | 100 | -4 | 5 | 0 | -5 | i | 0
Cc1onc(-c2c(Cl)cccc2Cl)c1NC(=O)NNc1ccccc1 | + | 102 | 32 | 1 | -1 | 10 | i | 0
O=C(COc1ncnc2c(Cl)cc(Cl)cc12)NCCC1=CCCCC1 | i | 104 | -2 | -8 | -7 | -4 | · | ·
O=C(Nc1ccon1)C1CCN(S(=O)(=O)c2cccs2)CC1 | i | 97 | 12 | 3 | -2 | 3 | i | 1
O=C(NCCc1cccc(C(F)(F)F)c1)C1CCC(=O)N(CCc2cccc(F)c2)C1 (centres undefined) | i | 102 | -1 | 3 | -1 | 9 | · | ·
Cc1[nH]nc(SCC(=O)N2CCOCC2)c1[N+](=O)[O-] | i | 92 | 42 | 25 | 1 | -4 | · | ·
OCC[C@@H]1C[C@H](O)[C@@H](O)[C@]2(OCCc3cc(C(F)(F)F)ccc32)O1 | i | 107 | · | · | 3 | -12 | · | ·
Cc1cc(Nc2ccccc2)c2c([N+](=O)[O-])ccc(C)c2n1 | i | 96 | -7 | -7 | ? | 2 | i | 0
Cc1cc2nc(/N=C(\N)NC(=O)C(C)C)nc(C)c2cc1C | i | 99 | -3 | -10 | 0 | -8 | i | 0
O=C(NCCc1ccccc1)C(=O)NCC1CCCN1S(=O)(=O)c1ccccc1 (centres undefined) | + | 99 | 4 | -4 | 36 | -13 | i | 0
CCOC(=O)N1CCN(C(=O)CSCc2ccccc2Cl)CC1 | i | 97 | 14 | -2 | 5 | 4 | · | ·
O=C(O)CCCCCN1C(=O)C(O)=C(C(=O)/C=C/c2ccccc2)C1c1ccc2c(c1)OCO2 (centres undefined) | i | 98 | 33 | 17 | 1 | -15 | · | ·
c1ccc(OCCSc2nnc3sc4ccccc4n23)cc1 | i | 101 | -1 | -5 | 2 | 7 | i | 0
Cn1c(N)c(C(=O)COC(=O)c2ccc([N+](=O)[O-])o2)c(=O)n(C)c1=O | i | 98 | -25 | -18 | 0 | -17 | · | ·
O=C(NCc1ccccc1)C(c1ccc(C(F)(F)F)cc1)N1CCN(CCN2CCOCC2)CC1 (centres undefined) | i | · | · | · | 12 | -2 | i | 0
S=C(NCCCc1ccccc1)NCc1ccccc1 | i | 98 | 19 | 29 | 2 | -42 | · | ·
COc1cc(OC)c(-c2c3cc(O)c(=O)cc-3oc3cc(O)c(O)cc23)cc1OC | + | 123 | -130 | -170 | 1 | 135 | i | 99*
